Screens as filed in PubChem.
ABHD5 PLIN5 PPI = blocks binding of human ABHD5 to perilipin-5; inhibition, % at 4 µM; Q00G26+Q8WTS1; Split G. princeps luciferase complementation, luminescence, 4 h; 360,000 compounds, 0.78% hits;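 active = inhibition above the mean inhibition across every tested compound plus 3 SD, cut at about 22% in these data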;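 also: 0% = DMSO only wells and the 100% control is not disclosed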
APOBEC3A inh = inhibitors of human APOBEC3A DNA deaminase | recombinant A3A, FAM/TAMRA ssDNA deamination fluorescence | P31941 | 330,000 compounds, 0.41% hits | inhibition, % at 20 µM;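 active = at least 40% inhibition at 20 µM here, with at most 30% in a related deaminase screen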;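 also: plate controls were A3A with DMSO for no effect and wells lacking A3A enzyme for full effect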
core dimer inh = HCV core protein dimerization inhibition; TR-FRET GST/Flag-core106 dimerization, 1536-well; inhibition, % at 5 µM; 300,000 compounds, 0.33% hits;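 active = inhibition above the mean of all tested compounds plus 3 SD, set per screening campaign, cut at about 45% in these data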
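Assay system: GST-tagged and Flag-tagged HCV core protein residues 1-106 / Times: compound-protein-antibody incubation 4 h at 22.5 °C / Signal: time-resolved FRET, ex 340 nm, em 617 and 671 nm / Evaluation: % inhibition based on acceptor/donor emission ratio / Benchmarks: wells lacking GST-core106 and wells with excess unlabelled core106 / Repeats: singlicate, one well per compound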
APOBEC3G inh = APOBEC3G (human) deaminase inhibition. recombinant A3G, ssDNA deamination FAM/TAMRA fluorescence. Q9HC16. 330,000 compounds, 0.28% hits. inhibition, % at 20 µM;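 active = inhibition of at least 40% at 20 µM, with no more than 30% in the related APOBEC3A deaminase screen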;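 also: plate controls were DMSO wells with A3G for no effect and wells lacking A3G enzyme for full effect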
Target sequence (Q9HC16 whole entry, looked up): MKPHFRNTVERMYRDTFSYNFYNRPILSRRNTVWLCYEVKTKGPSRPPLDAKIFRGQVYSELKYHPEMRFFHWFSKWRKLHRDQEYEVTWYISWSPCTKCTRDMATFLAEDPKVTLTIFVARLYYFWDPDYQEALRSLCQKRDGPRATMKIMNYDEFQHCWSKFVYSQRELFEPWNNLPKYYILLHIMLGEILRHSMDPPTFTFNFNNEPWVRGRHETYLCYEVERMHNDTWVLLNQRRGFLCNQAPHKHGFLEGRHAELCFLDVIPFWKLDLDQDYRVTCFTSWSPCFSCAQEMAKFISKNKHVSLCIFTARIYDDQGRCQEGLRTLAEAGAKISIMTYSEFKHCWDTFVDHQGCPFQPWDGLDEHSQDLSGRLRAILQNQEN
PRMT1 inh = blocks human protein arginine methyltransferase 1; 370,000 compounds, 1.3% hits; recombinant PRMT1, activity-based probe fluorescence polarization; inhibition, % at 2.79 µM;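 active = inhibition above about 21% made by adding two undisclosed values, limit read from the data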
NS3 helicase inh = blocks Hepatitis C virus NS3 helicase unwinding. NS3 helicase DNA unwinding, Cy5 molecular beacon fluorescence. inhibition, % at 10.9 µM. 290,000 compounds, 0.56% hits. AID 1800;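 active = inhibition above the mean of all tested compounds plus 3 SD, set per campaign, cut at about 35% in these data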;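 also: 0% = DMSO wells and 100% = thioflavine S control wells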
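Measured by: Cy5 fluorescence, 0 and 60 min reads / Assay system: NS3 helicase fragment of HCV / Control set: low DMSO, high thioflavine S at 110 µM / Times: 1 h reaction at 25 °C, ATP-initiated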
Starred values were filed as active, the others as inactive. A selection: hits, their analogues and other compounds. The true share with any hit is near 2.9%.

`c1ccc(C2OC3c4cccc5cccc(c45)C3N2c2ccccc2)cc1` (stereo not drawn) gave ABHD5 PLIN5 PPI -14.1, APOBEC3A inh -3.7, core dimer inh 2.9, APOBEC3G inh -11.5, PRMT1 inh 24.5* and NS3 helicase inh 1.2.
For COCCCNC(=O)C[C@H]1C[C@@]2(C(=O)OC)C(=C[C@H](COCc3ccccc3)O[C@@H]2C)N(Cc2ccc3c(c2)OCO3)C1=O the results were PRMT1 inh -4.7.
For O=C(Nc1cccc(F)c1)/C(=C\c1cccnc1)NC(=O)c1ccco1 the results were ABHD5 PLIN5 PPI -0.7, APOBEC3A inh 4.6, core dimer inh 9.5, APOBEC3G inh -1.0, PRMT1 inh 5.1 and NS3 helicase inh 1.4.
`O=C1c2cc(O)c(O)cc2S(=O)(=O)C1c1ccccc1` (stereo not drawn) gave ABHD5 PLIN5 PPI 4.5, APOBEC3A inh -5.0, core dimer inh -9.7, APOBEC3G inh -12.1 and PRMT1 inh 23.8*.
COc1ccc(C(=O)CCN2CCCC(C)C2)cc1 (stereo not drawn) was read as ABHD5 PLIN5 PPI 5.3, APOBEC3A inh 2.9, core dimer inh -5.1, APOBEC3G inh -0.4, PRMT1 inh 24.6* and NS3 helicase inh 6.7.
Screening O=C(CNc1ccc2ccccc2c1)N/N=C/c1ccncc1 returned ABHD5 PLIN5 PPI -5.7, APOBEC3A inh -11.3, core dimer inh -16.9, APOBEC3G inh -7.6, PRMT1 inh 21.6* and NS3 helicase inh 9.3.
Screening COC1CC(NC(C)=O)C(OC(=O)c2ccccc2)C(CBr)O1 (stereo not drawn) returned ABHD5 PLIN5 PPI -1.6 and PRMT1 inh -1.9.
For O=C(NCc1ccco1)[C@@H]1CSC2c3ccccc3C(=O)N21 (stereo partly drawn) the results were ABHD5 PLIN5 PPI 8.2, APOBEC3A inh 5.8, core dimer inh 32.5, APOBEC3G inh -3.0, PRMT1 inh 21.2* and NS3 helicase inh 17.4.
Screening CCc1cc(C(=O)N/N=C/c2ccc(O)cc2)c2ccccc2n1 returned ABHD5 PLIN5 PPI 22.7*, APOBEC3A inh 0.2, core dimer inh -1.6, APOBEC3G inh -1.9, PRMT1 inh 3.0 and NS3 helicase inh -1.9.
Screening Cn1c(N)c(C(=O)COC(=O)c2ccccc2C(F)(F)F)c(=O)n(C)c1=O returned ABHD5 PLIN5 PPI 2.2, APOBEC3A inh 1.5, APOBEC3G inh -2.1 and PRMT1 inh -3.4.
`Fc1ccccc1-c1n[nH]c(=S)n1/N=C/c1c[nH]c2ccccc12` gave ABHD5 PLIN5 PPI -7.8, APOBEC3A inh -0.4, core dimer inh -1.0, APOBEC3G inh -2.7, PRMT1 inh 23.6* and NS3 helicase inh -2.7.
For Cc1ccc(C(=O)C2=C(O)C(=O)N(Cc3cccnc3)C2c2ccc(N(C)C)cc2)o1 (stereo not drawn) the results were ABHD5 PLIN5 PPI -4.5, APOBEC3A inh -2.8, core dimer inh 5.5, APOBEC3G inh -10.5, PRMT1 inh 5.3 and NS3 helicase inh 4.5.
Screening CCc1cccc(C)c1NC(=O)c1cccc(N(C)C)c1 returned ABHD5 PLIN5 PPI -6.0, APOBEC3A inh -0.9, core dimer inh 4.8, APOBEC3G inh -0.5, PRMT1 inh 23.3* and NS3 helicase inh 1.3.
Screening CCCCC1=CC2=C(c3ccco3)C(=O)C(C)(OC(=O)c3ccc(OC)cc3)C(=O)C2=CN1c1ccc(OC)cc1 (stereo not drawn) returned ABHD5 PLIN5 PPI 1.8, APOBEC3A inh 33.7, core dimer inh 57.9*, APOBEC3G inh -6.9 and PRMT1 inh 8.6.
For Cc1ccc(N2C(=O)C3CC(c4ccccc4)=C4C5C=CC(C6C(=O)N(c7ccc(C)cc7C)C(=O)C56)C4C3C2=O)c(C)c1 (stereo not drawn) the results were ABHD5 PLIN5 PPI 4.2, APOBEC3A inh 3.1, core dimer inh 52.3*, APOBEC3G inh 1.2 and NS3 helicase inh -8.6.
For COc1cccc(NC(=O)CSc2nc(O)c(C)c(=O)n2-c2ccc(C)cc2)c1 the results were ABHD5 PLIN5 PPI -6.8, APOBEC3A inh -2.4, core dimer inh 8.9, APOBEC3G inh -14.8, PRMT1 inh 24.5* and NS3 helicase inh -11.8.
Screening COC(=O)CC1OCC=C2CN3CCC45C6=CC(=O)C(=O)C([N+](=O)[O-])=C6NC4C1C2CC35 (stereo not drawn) returned ABHD5 PLIN5 PPI -35.9 and PRMT1 inh 29.8*.
